Cl transport mod: KCC2 (human) Cl- transport modulation. Q9H2X9. KCC2 cells, thallium flux FluoZin-2 fluorescence. B-score of Tl+ flux slope (higher = more flux/activation; lower = inhibition) at 10 µM. 2.2% of 190,000 active. AID 1456;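 active means thallium flux slope and its plate-corrected score both differing from the plate sample mean at a set confidence after two filtering rounds, in either direction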;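 further: slope of fluorescence scaled to starting intensity during 10 to 20 s after thallium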
Target sequence (Q9H2X9 whole entry, looked up): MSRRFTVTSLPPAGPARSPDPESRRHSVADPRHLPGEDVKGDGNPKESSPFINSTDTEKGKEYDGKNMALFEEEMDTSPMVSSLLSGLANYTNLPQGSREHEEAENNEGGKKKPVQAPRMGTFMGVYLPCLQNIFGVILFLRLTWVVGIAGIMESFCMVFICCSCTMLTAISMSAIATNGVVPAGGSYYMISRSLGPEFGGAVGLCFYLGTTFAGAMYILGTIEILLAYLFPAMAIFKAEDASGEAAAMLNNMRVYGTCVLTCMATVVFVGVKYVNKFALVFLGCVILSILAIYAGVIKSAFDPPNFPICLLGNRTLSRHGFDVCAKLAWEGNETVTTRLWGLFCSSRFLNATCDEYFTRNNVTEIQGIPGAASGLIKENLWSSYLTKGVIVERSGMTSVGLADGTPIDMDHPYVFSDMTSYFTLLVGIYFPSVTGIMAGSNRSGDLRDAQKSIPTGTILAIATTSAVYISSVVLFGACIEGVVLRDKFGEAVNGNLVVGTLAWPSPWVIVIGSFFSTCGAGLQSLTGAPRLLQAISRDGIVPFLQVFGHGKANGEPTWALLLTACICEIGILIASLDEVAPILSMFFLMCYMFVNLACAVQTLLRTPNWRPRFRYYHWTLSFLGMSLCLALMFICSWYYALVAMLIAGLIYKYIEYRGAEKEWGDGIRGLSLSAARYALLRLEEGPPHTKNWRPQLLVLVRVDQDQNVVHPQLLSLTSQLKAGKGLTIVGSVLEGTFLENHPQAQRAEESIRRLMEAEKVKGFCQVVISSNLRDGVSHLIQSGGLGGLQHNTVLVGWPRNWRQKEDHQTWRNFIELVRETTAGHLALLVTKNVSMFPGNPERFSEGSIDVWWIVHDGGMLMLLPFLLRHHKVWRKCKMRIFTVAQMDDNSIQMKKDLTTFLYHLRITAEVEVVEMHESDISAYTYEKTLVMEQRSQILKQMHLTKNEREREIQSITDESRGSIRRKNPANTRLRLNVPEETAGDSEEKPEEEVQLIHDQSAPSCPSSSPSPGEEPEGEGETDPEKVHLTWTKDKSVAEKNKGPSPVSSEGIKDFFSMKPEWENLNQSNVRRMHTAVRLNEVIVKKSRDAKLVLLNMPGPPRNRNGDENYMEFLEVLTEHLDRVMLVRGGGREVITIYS
ROMK primary: modulators of human ROMK potassium channel | P48048 | Tet-inducible ROMK, thallium flux fluorescence; actives lie on both sides | B-score at 10 µM | 2% of 130,000 active | AID 1918;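 active means signal ratio slope over the read window, or its plate-corrected B-score, at least 3 SD from the plate mean, either direction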;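 further: B-score of the F/F0 ratio slope over 7 to 12 s after thallium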
PKD1 inh: blocks activity of human protein kinase D1; PKD1 kinase fluorescence polarization assay; inhibition, % (no concentration beside the values); 0.056% of 200,000 active; AID 797; in the data active means inhibition above about 50%
Redox H2O2 prof: compounds producing H2O2 with reducing agent – biochemical, NIH compound library profiling, artefact control for MLSCN library redox annotation, primary screen | DTT-dependent redox cycling H2O2, phenol red/HRP absorbance; 100% = 100 µM peroxide control, 0% = buffer | activation, % at 10 µM | 0.03% of 200,000 active;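 active means activation of at least 50% relative to the plate's high and low controls in the primary single-dose screen; inactive means activation below 50%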;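 further: compound incubated with DTT at 0.8 mM final as the reducing agent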
Mdm2 ligase inh: blocks human Mdm2 ubiquitin ligase activity; signal enhancement, % at 5 µM; cell-based MDM2 ubiquitination luciferase reporter, 2 h; 0 = plate control, 100 = twice control, blank-subtracted; 0.11% of 210,000 active; Q00987;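 active means signal enhancement of 30% or more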;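 further: luminescence tracks abundance of the self-degrading MDM2-luciferase fusion protein; higher signal means inhibition of MDM2 E3 ligase activity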
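Buffer or medium: Cells held in DMEM | Assay system: Stable mammalian line carrying autodegrading MDM2–luciferase fusion reporter | Quantity: 2000 cells/well | Times: 4 h settle plus 2 h compound, 37 °C | Doses: One concentration, 5 µM, with 0.2% DMSO | Technique: Luminescence with SteadyLite reagent, 15 min at room temperature | Benchmarks: Plate controls and plate blanks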
p97 ATPase inh: inhibitors of human p97 ATPase; P55072; inhibition, % at 8 µM; recombinant p97 ATPase, Kinase-Glo ATP luminescence, 3 h; 0.42% of 220,000 active; in the data active means inhibition above about 15%;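 further: 0% = DMSO vehicle and 100% = wells lacking enzyme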
KCC2 sec1: confirmation of human KCC2 transport modulators; normalised thallium flux (F/F0 slope) at 10 µM; shares compounds with Cl transport mod; 15% of 3,700 active; HEK293-KCC2, thallium flux, FluoZin2 fluorescence; stronger effect = higher value;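 active means thallium flux slope above the same plate's solvent-only control mean plus 3 SD; inconclusive means the two replicate wells disagree; inactive means no significant difference from solvent-only control wells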
KCC2 bumet counter: thallium flux despite bumetanide block in KCC2 cells, secondary assay 3 | shares compounds with Cl transport mod | HEK293-KCC2 + bumetanide/ouabain, thallium flux FluoZin2; stronger effect = higher value | normalized thallium flux at 10 µM | 49% of 3,700 active | AID 1714;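 active means thallium entry rate above the same plate's blocked-transporter control wells by more than 3 SD; inconclusive means the two repeat wells disagree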;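 further: raw slope of fluorescence over initial fluorescence between 10 and 20 s after thallium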
KCC2 sec2: KCC2 (human) modulation, second secondary assay; AID 1715; 23% of 3,700 active; HEK293-KCC2, thallium flux FluoZin2 fluorescence; actives lie on both sides; F/F0 rise rate, 10–20 s post-thallium; normalized thallium flux at 10 µM; shares compounds with Cl transport mod;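 active means thallium flux slope more than 3 SD above or below the plate's solvent-only control mean, mostly below; inconclusive means the two repeat wells disagreed; inactive means no significant shift from solvent-only controls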;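 further: raw slope with 0.1% DMSO as baseline and bumetanide as block control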
HEK293 Tl flux: counter-screen for KCC2 modulators: effect in parental HEK293 cells; shares compounds with Cl transport mod; thallium flux FluoZin2, ouabain; baseline-ratio fluorescence slope, 10–20 s after thallium; thallium flux rate (normalised fluorescence) at 10 µM; 46% of 3,700 active;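 active means thallium flux rate significantly above the same plate's solvent-only control wells, beyond their mean plus 3 SD; inconclusive means the two replicate wells gave conflicting results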
KCC2 ouabain: confirmation of human KCC2 modulators with ouabain; shares compounds with Cl transport mod; 48% of 3,700 active; raw Tl+ flux slope (below DMSO = inhibition, above = activation) at 10 µM; AID 1717; HEK293-KCC2, thallium flux FluoZin2 fluorescence; bidirectional: low = inhibitor, high = activator;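 active means thallium flux slope beyond 3 SD from same-plate DMSO control mean in most replicates, usually higher, sometimes lower; inconclusive means repeat tests gave conflicting results; inactive means no significant difference from controls in most replicates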;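 further: slope of initial-normalized fluorescence between seconds 10 and 20 after thallium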
HEK counter2: counter-screen for KCC2 modulators: effect in parental HEK293 cells; shares compounds with Cl transport mod; thallium flux FluoZin-2 fluorescence slope; thallium flux slope at 10 µM; 33% of 3,700 active;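 active means thallium flux slope above the same plate's solvent-control mean plus 3 SD in both duplicate wells; inconclusive means duplicate wells that disagreed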;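 further: run without ouabain in cells lacking the KCC2 cotransporter; slope of fluorescence scaled to its starting value between 10 and 20 s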
Active calls of the source: *; u = inconclusive; x = not tested or not shown. An excerpt weighted towards active compounds, which were near 3.4% of everything screened.

SMILES	Cl transport mod	ROMK primary	PKD1 inh	Redox H2O2 prof	Mdm2 ligase inh	p97 ATPase inh	KCC2 sec1	KCC2 bumet counter	KCC2 sec2	HEK293 Tl flux	KCC2 ouabain	HEK counter2
CCn1c2ccccc2c2nnc(NN)nc21	1.3	0.51	-11	0	9	1	x	x	x	x	x	x
O=C(Nc1ccc(NC(=O)c2cc3ccccc3o2)cc1)c1ccc2c(c1)OCCO2	0.033	0.24	-10	0	-8	-2	x	x	x	x	x	x
O=C1Nc2ccc([N+](=O)[O-])cc2OC1CCN1CCN(Cc2ccccc2)CC1 (centres undefined)	-4.2*	-1.9	4	4	1	3	0.01	0.0063	0.026*	0.0083	0.013*	0.011
O=C(N/N=C/c1ccc(Br)s1)c1ccco1	7.1*	x	x	x	-13	2	0.011	0.011*	0.035	0.016*	0.024	0.013*
CCOc1cc(C=O)ccc1OCc1cc(=O)n2cc(C)ccc2n1	0.52	-0.036	-4	-1	2	-1	x	x	x	x	x	x
Cc1nnc(SCC(=O)NNC(=O)c2ccco2)n1-c1cccc(Cl)c1	-3.6*	0.058	-5	-1	-11	-4	0.0094	u	0.03	0.008	0.065	u
CCOCCCn1c(=S)[nH]c2cc3c(cc2c1=O)OCO3	5.7*	-0.075	-13	0	-21	5	u	0.043*	0.035	0.019*	0.04*	u
NC(=O)c1ccccc1NC(=O)c1ccccc1Cl	-0.076	x	x	x	x	8	x	x	x	x	x	x
CC1=CC(C)(C)n2c(O)c(N=NC(N)=S)c3cc(C)cc1c32	8.7*	-0.91	-13	0	-4	3	0.012*	0.033*	0.03	0.016*	u	0.011*
COc1ccc(S(=O)(=O)N(CCc2ccccc2)CC(N)=O)cc1	-2.1	0.28	-6	-1	5	-3	x	x	x	x	x	x
O=C(c1cc(COc2c(F)cccc2F)on1)N1CCC(c2ccncc2)CC1	x	-1.7	4	-1	-20	2	u	0.0084*	u	0.0072	0.019*	0.01
COc1ccccc1C(=O)NNC(=O)C(=O)NC(C)C	4.3*	0.039	-1	-1	-3	5	0.014*	0.02*	0.029	0.011*	u	0.011*
CN(c1ccccc1)S(=O)(=O)c1ccc(Cl)c(C(=O)Nc2ccc(N3CCOCC3)cc2)c1	-2.7*	-0.62	0	0	-19	-1	0.006	0.0062	0.029	0.0064	0.017	0.0094
COc1ccc(/C=C/C(=O)NC(=S)NNC(=O)c2ccco2)cc1OC	x	x	x	x	x	6	x	x	x	x	x	x
CC(=O)Nc1ccc(S(=O)(=O)NC2=NCN(C)CN2)cc1	0.13	-0.14	-6	0	-13	1	x	x	x	x	x	x
COc1ccc(-c2cc(C)nc(SCc3cccc(C(=O)O)c3)n2)cc1	-4.8*	0.015	-1	0	-5	-2	0.011	0.013*	0.034	0.009*	0.023	u
C(=N\Nc1nc(-c2ccccc2)cs1)/c1ccco1	-4.3*	x	4	1	-6	8	0.009	0.0053	u	0.0086	0.015*	0.012
NC(=S)N=Nc1c(O)n(Cc2ccc(F)cc2)c2ccccc12	4.7*	x	0	0	-13	3	u	0.01*	0.033	0.014*	0.029*	0.012*
CCN(CCCNC(=O)CN(C)S(=O)(=O)c1cccc2nsnc12)c1ccccc1	x	-0.28	-9	0	0	-5	0.0059	0.0043	u	0.0074	0.016	0.0097
CCC(=O)Nc1cccc(NC(=S)NC(=O)c2ccc(Cl)cc2Cl)c1	0.46	x	-5	0	-3	2	x	x	x	x	x	x
O/N=C(\c1ccc(Cl)cc1)c1ncc(C(F)(F)F)cc1Cl	-0.69	-0.46	-4	0	-20	1	x	x	x	x	x	x
S=c1[nH]cnc2scc(-c3ccc(Br)cc3)c12	48*	1.7	2	-1	-9	4	0.055*	0.14*	u	u	0.094*	0.027*
Cc1ccccc1-n1c(SCC(=O)N(C)C2CCS(=O)(=O)C2)nc2ccccc2c1=O (centres undefined)	-0.36	0.82	-4	0	-7	0	x	x	x	x	x	x
Cc1ccc(SCCNC(=S)Nc2cc(C)ccc2C)cc1	x	-0.46	1	0	-14	-8	0.0069	0.005	0.029	u	u	0.009
CCOC(=O)c1[nH]c(C)c(C(=O)O)c1C	-1.1	-0.43	-4	0	-3	4	x	x	x	x	x	x
SMILES	Cl transport mod	ROMK primary	PKD1 inh	Redox H2O2 prof	Mdm2 ligase inh	p97 ATPase inh	KCC2 sec1	KCC2 bumet counter	KCC2 sec2	HEK293 Tl flux	KCC2 ouabain	HEK counter2
O=C(/C=C/c1cn(CC(O)CN2CCCCC2)c2ccccc12)c1cccs1 (centres undefined)	4.6*	x	3	0	-4	5	0.0083	0.0059	0.024*	0.0068	0.016*	0.0084
Cc1cc(CN(C)C(=O)c2cc(COc3ccc(F)cc3Cl)on2)n[nH]1	-4.7*	-0.2	-4	0	1	-5	0.0061*	u	u	0.0083	0.024	0.011
O=C(NCc1ccncc1)C(=O)NCC(c1ccco1)N1CCN(c2ccccc2F)CC1 (centres undefined)	-0.57	0.29	-4	0	-12	4	x	x	x	x	x	x
Cc1cc(C=C2C(=O)c3ccccc3C2=O)c(C)n1-c1cccc(C(=O)O)c1	-5.4*	-0.42	-1	1	-31	6	0.014	u	0.02*	0.0056*	0.01*	0.0083
COc1cccc(OC)c1OCCOCCn1cnc2ccccc2c1=O	0.049	0.88	0	0	-10	1	x	x	x	x	x	x
CC(=O)Oc1ccc(C(=O)Nc2nnc(C)s2)cc1	2.4*	x	-4	0	-3	2	0.0086	0.0066	0.03	0.0066	0.019	u
CCn1c(SCC(=O)Nc2ccc(N3CCOCC3)c(Cl)c2)nnc1-c1ccc(N)cc1	x	0.47	4	0	9	-7	x	x	x	x	x	x

Bioassay records as filed in PubChem BioAssay.
